Measured values collected from several papers.
Lines come from different studies, so protocols differ.
Target: Calcium/calmodulin-dependent protein kinase type 1B (PNCK, Homo sapiens, UniProt Q6P2M8)

| SMILES | observed | method | tested at | remaining binding [%] |
| --- | --- | --- | --- | --- |
| N#CC1(c2ccccn2)CCN(Cc2cc(C(=O)N3CCCC3)c(=O)n3ccccc23)CC1 | cell-free assay | competition with immobilised ligand | 1 µM | 90 |
| Nc1ncc2c(n1)-c1c([nH]c3ccc(C#CC4CC4)cc13)CCCC2 | binding | competition with immobilised ligand | 1 µM | 79 |
| O=C(c1ccc(Nc2ncc(Cl)c(-c3ccc(Cl)s3)n2)cc1)N1CCC(N2CCCC2)CC1 | binding | competition with immobilised ligand | 1 µM | 56 |
| N[C@@H]1CCN(c2nccc(-c3cnn4ncccc34)n2)C1 | binding |  | 1 µM | 100 |
| Cc1cnc(Nc2ccc(C(=O)N3CCC(N4CCCC4)CC3)cc2)nc1-c1cc2ccccc2s1 | binding | competition with immobilised ligand | 1 µM | 36 |
| CN(C)c1nccc(-c2cnc3ncccn23)n1 | binding |  | 1 µM | 62 |
| COc1cnc(Nc2cccc(S(N)(=O)=O)c2)nc1N1CCN(c2ccccc2)CC1 | binding | competition with immobilised ligand | 1 µM | 92 |
| O=C(NCC1CCOCC1)c1n[nH]cc1NC(=O)c1c(F)cccc1F | binding | competition with immobilised ligand | 1 µM | 87 |
| COc1ncc2cc3ccccc3nc2c1C#N | cell-free assay | competition with immobilised ligand | 5 µM | 95 |
| CC(=O)N1CCC(c2ccc(C(=O)NC(=N)N)cc2C(F)(F)F)CC1 | cell-free assay | competition with immobilised ligand | 1 µM | 100 |
| CNC(=O)[C@@H]1CC[C@@H](n2c(-c3ccc4cnccc4c3)nc3ccc(C(=O)NCc4cccc(C(N)=O)c4)cc32)C1 | binding | competition with immobilised ligand | 1 µM | 85 |
| CC1=C(C#N)C(c2ccc3c(c2)c(NC(=O)c2ccccc2C)nn3C)C(C#N)=C(C)N1 | cell-free assay | competition with immobilised ligand | 1 µM | 85 |
| c1cnn2ncc(-c3ccnc(N4CCC45COC5)n3)c2c1 | binding |  | 1 µM | 81 |
| O=C(NCCCN1CCOCC1)c1ccc(Nc2ncc(Cl)c(-c3ccc(Cl)s3)n2)cc1 | binding | competition with immobilised ligand | 1 µM | 82 |
| CC1CCCN1c1nccc(-c2cnn3ncccc23)n1 (stereo not drawn) | binding |  | 1 µM | 82 |
| O=c1nc(-c2ccccn2)sc2ccccc12 | cell-free assay | competition with immobilised ligand | 1 µM | 56 |
| Cc1cnn2ncc(-c3ccnc(N(C)C)n3)c2c1 | binding |  | 1 µM | 97 |
| CNCc1ccccc1-c1csc([C@H](C)Nc2nc(C)nc3cc(OC)c(OC)cc23)c1 | cell-free assay | competition with immobilised ligand | 1 µM | 100 |
